Test results taken from ChEMBL document CHEMBL1155297, “Synthesis, antimicrobial and antioxidant activities of substituted pyrazoles, isoxazoles, pyrimidine and thioxopyrimidine derivatives” (2009).

How the values were obtained:
Assay type in all cases: functional
Aspergillus niger [1] = assay: Antifungal activity against Aspergillus niger NCIM 596 at 100 ug/disk after 48 hrs by agar disk diffusion method; details: NCIM 596, 48 h, read-out: IZ
In short: (§1)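 Fungal disc diffusion on nutrient agar plates pre-inoculated with each fungus. 6 mm sterile paper discs carried the compound in DMSO at the stated amount per disc. Plates were held at 37 °C, and inhibition-zone diameter was measured after 48 h. Values are the mean of three independent triplicate readings.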

Proteus vulgaris [2] = assay: Antibacterial activity against Proteus vulgaris NCIM 2027 at 100 ug/disk after 24 hrs by agar disk diffusion method; details: NCIM 2027, 24 h, read-out: IZ
In short: (§2)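 Agar disc diffusion on nutrient agar plates pre-inoculated with each bacterium. Sterile 6 mm filter-paper discs were moistened with compound in DMSO at the stated per-disc amount. Plates were incubated at 37 °C, and the growth-inhibition zone diameter was read after 24 h. Each determination was run in triplicate, and the mean of three independent readings is reported.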

[3] = Antioxidant activity assessed as nitric oxide production at 100 uM after 120 mins by Griess reagent method
In short: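 Nitric oxide assay with Griess read-out. At intervals, 0.5 ml of incubation solution was mixed with 0.5 ml Griess reagent (1% sulfanilamide, 0.1% N-naphthylethylenediamine dihydrochloride, 2% o-phosphoric acid in water). The control received an equal amount of solvent and was handled identically.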

Klebsiella pneumoniae [4] = assay: Antibacterial activity against Klebsiella pneumoniae NCIM 2957 at 200 ug/disk after 24 hrs by agar disk diffusion method; details: NCIM 2957, 24 h, read-out: IZ; in short: as §2
Aspergillus niger [5] = assay: Antifungal activity against Aspergillus niger NCIM 596 at 200 ug/disk after 48 hrs by agar disk diffusion method; details: NCIM 596, 48 h, read-out: IZ; in short: as §1
Staphylococcus aureus [6] = assay: Antibacterial activity against Staphylococcus aureus NCIM 5021 at 100 ug/disk after 24 hrs by agar disk diffusion method; details: NCIM 5021, 24 h, read-out: IZ; in short: as §2
Staphylococcus aureus [7] = assay: Antibacterial activity against Staphylococcus aureus NCIM 5021 at 200 ug/disk after 24 hrs by agar disk diffusion method; details: NCIM 5021, 24 h, read-out: IZ; in short: as §2
Klebsiella pneumoniae [8] = assay: Antibacterial activity against Klebsiella pneumoniae NCIM 2957 at 100 ug/disk after 24 hrs by agar disk diffusion method; details: NCIM 2957, 24 h, read-out: IZ; in short: as §2
Bacillus subtilis [9] = assay: Antibacterial activity against Bacillus subtilis NCIM 2063 at 200 ug/disk after 24 hrs by agar disk diffusion method; details: NCIM 2063, 24 h, read-out: IZ; in short: as §2
Fusarium solani [10] = assay: Antifungal activity against Fusarium solani NCIM 1330 at 200 ug/disk after 48 hrs by agar disk diffusion method; details: NCIM 1330, 48 h, read-out: IZ; in short: as §1
Curvularia lunata [11] = assay: Antifungal activity against Curvularia lunata NCIM 716 at 200 ug/disk after 48 hrs by agar disk diffusion method; details: NCIM 716, 48 h, read-out: IZ; in short: as §1
Bacillus subtilis [12] = assay: Antibacterial activity against Bacillus subtilis NCIM 2063 at 100 ug/disk after 24 hrs by agar disk diffusion method; details: NCIM 2063, 24 h, read-out: IZ; in short: as §2
Curvularia lunata [13] = assay: Antifungal activity against Curvularia lunata NCIM 716 at 100 ug/disk after 48 hrs by agar disk diffusion method; details: NCIM 716, 48 h, read-out: IZ; in short: as §1
Proteus vulgaris [14] = assay: Antibacterial activity against Proteus vulgaris NCIM 2027 at 200 ug/disk after 24 hrs by agar disk diffusion method; details: NCIM 2027, 24 h, read-out: IZ; in short: as §2
[15] = system: Radical scavenging activity; assay: Antioxidant activity assessed as DPPH free radical scavenging activity at 100 uM after 20 mins
In short: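 DPPH scavenging: compound solutions were added to DPPH in dioxane/ethanol and kept at ambient temperature for 20 min. Absorbance was read at 517 nm. The test–control difference was expressed as percent DPPH radical scavenging.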

Fusarium solani [16] = assay: Antifungal activity against Fusarium solani NCIM 1330 at 100 ug/disk after 48 hrs by agar disk diffusion method; details: NCIM 1330, 48 h, read-out: IZ; in short: as §1

Row | Compound | zone of inhibition at 100 µg/disc (Aspergillus niger [1]) [mm] | zone of inhibition at 100 µg/disc (Proteus vulgaris [2]) [mm] | inhibition [3] [%] | zone of inhibition at 200 µg/disc (Klebsiella pneumoniae [4]) [mm] | zone of inhibition at 200 µg/disc (Aspergillus niger [5]) [mm] | zone of inhibition at 100 µg/disc (Staphylococcus aureus [6]) [mm] | zone of inhibition at 200 µg/disc (Staphylococcus aureus [7]) [mm] | zone of inhibition at 100 µg/disc (Klebsiella pneumoniae [8]) [mm] | zone of inhibition at 200 µg/disc (Bacillus subtilis [9]) [mm] | zone of inhibition at 200 µg/disc (Fusarium solani [10]) [mm] | zone of inhibition at 200 µg/disc (Curvularia lunata [11]) [mm] | zone of inhibition at 100 µg/disc (Bacillus subtilis [12]) [mm] | zone of inhibition at 100 µg/disc (Curvularia lunata [13]) [mm] | zone of inhibition at 200 µg/disc (Proteus vulgaris [14]) [mm] | inhibition [15] [%] | zone of inhibition at 100 µg/disc (Fusarium solani [16]) [mm]
1 | Cc1ccc(C(=O)CC(C(=O)c2ccc(C)cc2)C2C(=N)N(C)C(=O)N(C)C2=N)cc1 (stereo unspecified) | 10 | 7 | 20.3 | 8 | 12 | 10 | 12 | 7 | 10 | 15 | 16 | 9 | 14 | 9 | 21.7 | 12
2 | Cc1ccc(S(=O)(=O)CC(C2C(N)=NN=C2N)S(=O)(=O)c2ccc(C)cc2)cc1 (stereo unspecified) | 28 | 22 | 60.5 | 26 | 31 | 27 | 29 | 23 | 28 | 35 | 33 | 26 | 31 | 25 | 59.4 | 30
3 | CN1C(=N)C(C(CC(=O)c2ccccc2)C(=O)c2ccccc2)C(=N)N(C)C1=O (stereo unspecified) | 12 | 6 | 22.6 | 9 | 16 | 10 | 13 | 7 | 11 | 13 | 15 | 9 | 13 | 8 | 23.8 | 11
4 | N=C1ON=C(N)C1C(CS(=O)(=O)c1ccccc1)S(=O)(=O)c1ccccc1 (stereo unspecified) | 28 | 26 | 84.9 | 29 | 31 | 29 | 31 | 26 | 32 | 34 | 32 | 30 | 29 | 28 | 85.8 | 31
5 | NC1=NN=C(N)C1C(CS(=O)(=O)c1ccccc1)S(=O)(=O)c1ccccc1 (stereo unspecified) | 31 | 24 | 60 | 30 | 34 | 30 | 32 | 28 | 33 | 37 | 36 | 31 | 33 | 25 | 58.5 | 34
6 | NC1=NC(=O)N=C(N)C1C(CC(=O)c1ccccc1)C(=O)c1ccccc1 (stereo unspecified) | 14 | 12 | 26.8 | 12 | 17 | 11 | 14 | 11 | 15 | 16 | 20 | 16 | 16 | 14 | 24.7 | 13
